Source: PubChem BioAssay (PCMD)
Yeast tox: Compounds toxic to wild-type S. cerevisiae growth | A595 turbidity, 16 h | growth inhibition, % at 25 µM (by protocol) | AID 685 | actives 0.3% (n = 30,000);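 active means mutant and wild-type yeast strains alike exhibit over 30% growth inhibition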;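 further: 0% = untreated cell controls and 100% = YPD media blanks without cells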
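system = S. cerevisiae wild-type or eIF2Bepsilon-R284H mutant strain | buffer or medium = YPD medium | dosing = one dose, 25 µM compound, 0.2% DMSO | schedule = 16 h at 30 °C | measured by = A595 turbidity | evaluation = growth inhibition (%) versus cell controls and blanks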
eIF2B yeast act: modulators of yeast eIF2B activity; S. cerevisiae eIF2B-epsilon R284H, GCN4-lacZ luminescence; inhibition, % at 25 µM (by protocol); actives 0.91% (n = 27,000);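 active means mutant luminescence inhibited past about 50% while wild type luminescence and mutant growth stay under set limits, limit read from the data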
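Times: 16 h growth with compound at 30 °C, 90 min Beta-Glo step; Assay system: yeast eIF2B-epsilon R284H mutant carrying GCN4–beta-galactosidase fusion; Measure: % inhibition of reporter signal and growth versus controls; Dosing: one concentration, 25 µM, 0.25% DMSO; Buffer or medium: YPD yeast growth medium; Measured by: Beta-Glo luminescence plus absorbance at 595 nm.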
Starred values were filed as active, the others as inactive; nt = no result given. Shown are actives, neighbours in structure and some others; about 1% of the full set was active somewhere.

SMILES	Yeast tox	eIF2B yeast act
COc1ccc(OC)c(NC(=O)Nc2ccc(Cl)cc2)c1	31	nt
COc1cc(OC)cc(C(=O)N2CCCc3ccccc32)c1	2	19
COc1ccc2c(c1)CCc1c(C(=O)NCc3cccnc3)noc1-2	-10	60*
C/C(N)=C(/C#N)C(=O)CSc1nnc(COc2cc(C)ccc2C)o1	21	1
CNC(=O)Cn1nc(-c2ccc(C)c(S(=O)(=O)N(C)C)c2)c2ccccc2c1=O	1	62*
CCCc1n[nH]c2c1C(=O)C(C(=O)OC)C(C)(C)C2 (stereo not drawn)	-17	-63
Cc1ccc(Cn2nnnc2CN2CCC(O)(c3ccc(F)cc3)CC2)cc1	2	69*
Cc1cccc(C)c1OCc1nnc2c3cnn(C)c3ncn12	13	-12
O=S(=O)(c1ccc2ccccc2c1)N1CCC(c2nc(-c3ccncc3)no2)CC1	-44	10
CCS(=O)(=O)N1CCCC(C(=O)NCc2cccc(OC)c2)C1 (stereo not drawn)	1	-2
Cc1ccc(CN(C)C(=O)C2CCCN2C(=O)c2cccs2)o1 (stereo not drawn)	1	1
COC(=O)c1ccc(NS(=O)(=O)N(C)C)cc1	-7	60*
CCOC(=O)Cn1c(=S)[nH]c2c(oc3ccc(Cl)cc32)c1=O	-3	15
CC(Oc1ccc(C(=O)NC2CCCCC2)cc1)C(=O)O (stereo not drawn)	1	nt
COc1ccccc1NC(=O)c1oc2ccccc2c1NC(=O)c1cc(OC)c(OC)c(OC)c1	-44	63*
Cc1ccc(NC(=O)C2CCN(S(=O)(=O)c3c(C)n[nH]c3C)CC2)nc1	-7	19
COC(=O)c1cc2c(=O)n3ccccc3nc2n(C)c1=N	32*	0
Cc1nc2c(C)cccn2c1/C(O)=C1\C(=O)C(=O)N(CCN2CCOCC2)C1c1cccs1 (stereo not drawn)	18	3
Cc1ccc(C)c(N2CCN(S(=O)(=O)c3ccc4c(c3)CCC(=O)N4)CC2)c1	8	23
Clc1cccc(-c2nn3c(COc4ccccc4)nnc3s2)c1	3	56*
CCOc1ccc(-n2nc(C(=O)N3CCOCC3)c3ccccc3c2=O)cc1	-11	59*
CCOC(=O)N1CCN(C(=O)c2nn(-c3cc(OC)cc(OC)c3)c(=O)c3ccccc23)CC1	-26	57*
CN(C)CCN1C(=O)C(O)=C(C(=O)c2ccco2)C1c1ccccc1F (stereo not drawn)	-2	63*
Cc1ccc(-c2cn(S(=O)(=O)c3cccc4nsnc34)nc2N)cc1	-1	58*
C=CCn1c(SCC(=O)c2ccc(NS(=O)(=O)c3ccccc3)cc2)nnc1-c1cccs1	7	-11
SMILES	Yeast tox	eIF2B yeast act
Cc1cc(NC(=O)C(C)Oc2ccc(Cl)cc2Cl)n(-c2ccccc2)n1 (stereo not drawn)	-1	15
CC(CNC(=O)C1CCCCC1C(=O)O)c1ccccc1 (stereo not drawn)	7	13
Nc1ccc2c(c1)C(=O)C(=O)c1ccccc1-2	38*	nt
CCCC(=O)N1CCN(C2=NS(=O)(=O)c3ccccc32)CC1	9	44
COc1cc(/C=C/C(=O)c2c(O)cc(C)oc2=O)cc(OC)c1O	12	11
CN1CCN(c2nc(-c3ccccc3)cc(C(F)(F)F)n2)CC1	-12	30
CC(C)C(=O)N1CCC(CN=CC2=C(O)CC(C)(C)CC2=O)CC1	nt	-29
COCC(=O)Nc1ccc(Nc2ccccc2)cc1	31*	-9
Clc1ccc(CSc2nnc(-c3cccnc3)o2)cc1	9	-9
CN(CC(=O)Nc1cccc2ccccc12)c1ccc(S(=O)(=O)N2CCOCC2)cn1	-16	28
O=C(Nc1ccccc1N1CCN(C(=O)c2ccccc2)CC1)c1cc2ccccc2o1	-30	50*
O=S(=O)(c1ccc(Nc2ccc3c(c2)OCO3)nc1)N1CCOCC1	7	-7
O=C1CCCCCN1C(=O)c1cccc(C(=O)N2CCCCCC2=O)c1	nt	20
O=C(Nc1ccc(-c2nc3ccccc3o2)cc1)c1ccc(N2C(=O)C3C4C=CC(C4)C3C2=O)cc1 (stereo not drawn)	-15	nt
CCOC(=O)N1CCC(NC(=O)c2cccc3c2C(=O)N(Cc2cccnc2)C3)CC1	7	19
Nc1nnc(SC2CC(=O)N(c3ccccc3)C2=O)s1 (stereo not drawn)	62*	4
COCC(=O)Nc1c(C(=O)Nc2ccccc2OC)oc2ccccc12	-17	10
CCCCSc1nc2sc3c(c2c(=O)[nH]1)CCC3	-20	16
CCC(=O)Nc1ccc(Nc2ccccc2)cc1	8	4
Cn1c(=O)n(Cc2ccc(F)cc2)c(=O)c2c1nc1n2CCCN1C1CCCCC1	6	7
Cc1ccc(S(=O)(=O)N2CCCC2C(=O)OCc2ccco2)cc1 (stereo not drawn)	2	13
